# Results taken from article PMC5615155 (Toxicology Reports, 2017).
# “Also recorded” adds a separate entry of the source.
# Tested on: E. coli strain WP2 uvrA
# Assay: bacterial reverse mutation test
# Assay type: cell-based
# Settings: 100–5000 μg/plate, plate incorporation, ±S9
# Procedure, shortened: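 GLP plate-incorporation Ames test per OECD 471 with S. typhimurium TA98, TA100, TA1535, TA1537 and E. coli WP2 uvrA, ± Aroclor 1254-induced male rat liver S9. An initial toxicity-mutation phase (1.5–5000 μg/plate) set the range for the confirmatory assay at 100, 333, 1000, 3333 and 5000 μg/plate. Negative and positive controls were included. Toxicity and precipitate were noted.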
structure (smiles),measurement,value
"Cc1cc(C(=O)NC(C)(C)COc2cccc3c2C(N)=NS(=O)(=O)N3)cc(C)n1 [S2218, N-(1-((4-amino-2,2-dioxido-1H-benzo[c][1,2,6]thiadiazin-5-yl)oxy)-2-methylpropan-2-yl)-2,6-dimethylisonicotinamide]","Reverse mutation (in vitro), result",not mutagenic; also recorded: Negative
